This is an account of results in ChEMBL document CHEMBL5674874, “BRD4 facilitates DNA damage response and represses CBX5/Heterochromatin protein 1 (HP1)” (Oncotarget, 2017).

Molecules are shown by their SMILES. The source made the active and inactive calls. The calls are words filed in the database; no cut-off is given here.

Experiment [1] relates to OVCAR-5. Nature of the experiment: Cytotoxicity against human OVCAR-5 cells assessed as reduction in cell viability after 3 days by XTT assay. Particulars: OVCAR-5, 72 h. It is filed as functional, cell-based. The essentials:
(§1)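 Ovarian cancer lines in RPMI with 10% heat-inactivated FBS were seeded at 2,000-4000 cells/well in triplicate. Drug from DMSO stock was added 24hr later, and XTT was read 3 days after drug addition. Proliferation is relative to negative control, and IC50 was calculated from the individual XTT data points.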
Background: Formazan colour is commonly taken as a measure of viable cells.

The test system of experiment [2] is OVCAR-3. The experiment in a line: Cytotoxicity against human OVCAR-3 cells assessed as reduction in cell viability after 3 days by XTT assay. The experiment is classed as functional, cell-based. Particulars: OVCAR-3, 72 h. The method, boiled down:
as §1

The subject of experiment [3] is OVCAR-8. Nature of the experiment: Cytotoxicity against human OVCAR-8 cells assessed as reduction in cell viability after 3 days by XTT assay. The experiment is classed as functional, cell-based. Particulars: OVCAR-8, 72 h. The method, boiled down: as §1
Experiment [4] deals with A2780. The experiment in a line: Cytotoxicity against human A2780 cells assessed as reduction in cell viability after 3 days by XTT assay. It is filed as functional, cell-based. Particulars: A2780, 72 h. The method, boiled down: as §1
For experiment [5], the system named is SK-OV-3. The experiment in a line: Cytotoxicity against human SK-OV-3 cells assessed as reduction in cell viability after 3 days by XTT assay. It is filed as functional, cell-based. Particulars: SK-OV-3, 72 h. The method, boiled down: as §1
Experiment [6] concerns OVCAR-5. The experiment in a line: Cytotoxicity against human OVCAR-5 cells assessed as reduction in cell viability at 10 nM in presence of siCBX5 after 3 days by XTT assay. The experiment is classed as functional, cell-based. Particulars: time 3.0 day. The essentials: (§2)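 Cells were transfected with siRNA (final 20nM, DharmaFECT1) and seeded in 3 replicates 24hr later. Drug was added 24hr after seeding. Viability was read by XTT and normalized to siNeg-transfected cells.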

Experiment [7] concerns OVCAR-8. The experiment in a line: Cytotoxicity against human OVCAR-8 cells assessed as reduction in cell viability at 10 nM in presence of siCBX5 after 3 days by XTT assay. The experiment is classed as functional, cell-based. The following applies: time 3.0 day. The method, boiled down:
as §2

Experiment [8] relates to OVCAR-3. Nature of the experiment: Cytotoxicity against human OVCAR-3 cells assessed as reduction in cell viability at 10 nM in presence of siCBX5 after 3 days by XTT assay. The experiment is classed as functional, cell-based. Particulars: time 3.0 day. The method, boiled down:
as §2

The subject of experiment [9] is SK-OV-3. The experiment in a line: Cytotoxicity against human SK-OV-3 cells assessed as reduction in cell viability at 10 nM in presence of siCBX5 after 3 days by XTT assay. It is filed as functional, cell-based. The following applies: time 3.0 day. The method, boiled down: as §2
In experiment [10] the test system is OVCAR-8. Nature of the experiment: Induction of abnormal nuclear morphology in human OVCAR-8 cells at 10 nM by immunostaining. It is filed as functional, cell-based. The method, boiled down: (§3)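 Ovcar8 cells were transfected with 20nM siRNA; for co-transfection, 10nM of each. At 24hr they were plated on coverslips, and 8hr later LY2606368 10nM was added for 24hr. Cells were fixed (4% paraformaldehyde), permeabilized (0.25% Triton X-100), blocked (10% goat serum) and stained for H3K4me3, γ-H2AX and DAPI. Sphericity is the ratio of two perpendicular nuclear diameters, over multiple fields of 10-40 cells.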

Experiment [11] concerns OVCAR-8. The experiment in a line: Induction of abnormal nuclear morphology in human OVCAR-8 cells assessed as loss of nuclear roundness at 10 nM in presence of siCBX5 by immunostaining. It is filed as functional, cell-based. The essentials: as §3
Experiment [12] concerns A2780. The experiment in a line: Induction of DNA damage response in human A2780 cells assessed as CHK1 Ser345 phosphorylation at 2.5 uM in presence of 2.5 nM CHK1 inhibitor LY2606368 after 24 hrs by Western blot analysis. The experiment is classed as functional, cell-based. The method, boiled down:
(§4)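 Cells were exposed to JQ1 (2.5 μM) and/or LY2606368 (2.5 nM) for 24hr. Sub-confluent cells were lysed in 1% NP40 buffer with protease and phosphatase inhibitors, and protein was measured by BCA. Total lysates were blotted for phospho-CHK1 (Ser345) and CHK1 with GAPDH as loading control, using HRP chemiluminescence detection. Blots were repeated three times.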

Experiment [13] concerns OVCAR-5. Nature of the experiment: Induction of DNA damage response in human OVCAR-5 cells assessed as CHK1 Ser345 phosphorylation at 2.5 uM in presence of 2.5 nM CHK1 inhibitor LY2606368 after 24 hrs by Western blot analysis. It is filed as functional, cell-based. The essentials:
as §4
In general terms: Immunoblotting shows a protein as a band on a membrane.

A further experiment has as its system IGROV-1. Nature of the experiment: Induction of DNA damage response in human IGROV-1 cells assessed as CHK1 Ser345 phosphorylation at 2.5 uM in presence of 2.5 nM CHK1 inhibitor LY2606368 after 24 hrs by Western blot analysis. It is filed as functional, cell-based. The method, boiled down:
as §4

Experiment [14] deals with OVCAR-3. The experiment in a line: Induction of DNA damage response in human OVCAR-3 cells assessed as CHK1 Ser345 phosphorylation at 2.5 uM in presence of 2.5 nM CHK1 inhibitor LY2606368 after 24 hrs by Western blot analysis. It is filed as functional, cell-based. The essentials:
as §4

For experiment [15], the system named is SK-OV-3. Nature of the experiment: Induction of DNA damage response in human SK-OV-3 cells assessed as CHK1 Ser345 phosphorylation at 2.5 uM in presence of 2.5 nM CHK1 inhibitor LY2606368 after 24 hrs by Western blot analysis. It is filed as functional, cell-based. The essentials:
as §4

Experiment [16] deals with OVCAR-8. The experiment in a line: Induction of DNA damage response in human OVCAR-8 cells assessed as CHK1 Ser345 phosphorylation at 2.5 uM in presence of 2.5 nM CHK1 inhibitor LY2606368 after 24 hrs by Western blot analysis. It is filed as functional, cell-based. The essentials: as §4
Experiment [17] deals with OVCAR-8. Nature of the experiment: Induction of cell cycle arrest in human OVCAR-8 cells assessed as accumulation of cells at G1 phase at 2.5 uM for 20 hrs by propidium iodide staining based flow cytometry. The experiment is classed as functional. On the technique in general: In flow cytometry, cells or beads pass a laser one at a time.
For experiment [18], the system named is OVCAR-8. Nature of the experiment: Effect on gamma-H2AX expression in human OVCAR-8 cells at 2.5 uM for 20 hrs by immunofluorescent staining. The experiment is classed as functional, cell-based. The essentials:
(§5)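 Cells were serum-starved for 16hr, then given JQ1 2.5 μM and/or LY2606368 10 nM for 20hr. They were fixed in 4% paraformaldehyde, permeabilized with 0.25% Triton X-100, and blocked in 10% goat serum. γ-H2AX (Ser139/Tyr142) antibody at 1:200 was applied for 2hr, then an Alexa Fluor secondary for 1hr at 4°C. Signal was read by flow cytometry.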

The test system of experiment [19] is OVCAR-8. The experiment in a line: Effect on gamma-H2AX phosphorylation in nucleus of human OVCAR-8 cells at 2.5 uM for 20 hrs by immunofluorescent staining. The experiment is classed as functional, cell-based. The method, boiled down: as §5
Experiment [20] deals with Bromodomain-containing protein 4 (Homo sapiens) (UniProt O60885). Particulars: OVCAR-8, dose 500.0 nM, time 24.0 hrs.
Experiment [21] has the same target. Particulars: OVCAR-8, dose 500.0 nM, time 24.0 hrs. This is another data set of the same source.

In the case of `COc1cccc(OCCCN)c1-c1cc(Nc2cnc(C#N)cn2)n[nH]1` [PREXASERTIB], the concentration for half-maximal inhibition (IC50) (usually the concentration at which inhibition is half-maximal) with OVCAR-5 [1] worked out at 3 nM; in the experiment with OVCAR-3 [2] it was 12 nM; with OVCAR-8 [3] it was 10 nM; in the experiment on A2780 [4], 40 nM; with SK-OV-3 [5], 10 nM. For the same compound, the IC25 – broadly, the concentration at which the effect reaches the 25% level – with OVCAR-5 [1] (time 3 day) amounted to 1.5 nM; in the experiment with OVCAR-3 [2] (time 3 day) it was 6 nM; with OVCAR-8 [3] (time 3 day), 5 nM; in the experiment with A2780 [4] (time 3 day), 10 nM; with SK-OV-3 [5] (time 3 day), 4 nM. Besides, the result with OVCAR-5 [6], with OVCAR-8 [7], in the experiment on OVCAR-3 [8], with SK-OV-3 [9] and in the experiment on OVCAR-8 [11] was inactive. In the experiment on OVCAR-8 [10], the result was Active.
Regarding `Cc1sc2c(c1C)C(c1ccc(Cl)cc1)=N[C@@H](CC(=O)OC(C)(C)C)c1nnc(C)n1-2`, the IC50 in the experiment with OVCAR-5 [1], in the experiment on OVCAR-3 [2], in the experiment with OVCAR-8 [3], in the experiment with A2780 [4] and in the experiment with SK-OV-3 [5] was 100 nM in each case. Also, the outcome in the experiment on A2780 [12], with OVCAR-5 [13], in the experiment on IGROV-1, with OVCAR-3 [14], in the experiment on SK-OV-3 [15] and in the experiment with OVCAR-8 [16] was inactive. Also, the outcome with OVCAR-8 [18] and in the experiment with OVCAR-8 [19] was inactive. In the experiment with OVCAR-8 [17], the result was Active. In addition, the inhibition result in experiment [20] and in experiment [21] was “Active” throughout.
